ChEMBL document CHEMBL4043227, “Novel xanthone-polyamine conjugates as catalytic inhibitors of human topoisomerase IIα” (Bioorg Med Chem Lett, 2017)
Calls of active or inactive are those of the source. No cut-off for these calls is given here.

Tests used:
[1] = biological target: T1, DNA topoisomerase 2-alpha (Homo sapiens, UniProt P11388); experiment: (§1) Inhibition of 3 nM recombinant human topoisomerase-2alpha catalytic activity expressed in Saccharomyces cerevisiae JEL1 harboring topoisomerase1 deletion mutant assessed as reduction in supercoiled pBR322 DNA relaxation after 4 mins by ethidium bromide staining based agarose gel electrophoresis
In short: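 Topo IIα at 3 nM relaxes negatively supercoiled DNA, with no-enzyme and enzyme-only controls. Supercoiled (form I) and nicked (form II) bands are resolved on gel, and IC50 is estimated from the gels. Gels represent 2-4 independent experiments.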
Target sequence in this assay (P11388 whole entry, looked up, stated change not applied): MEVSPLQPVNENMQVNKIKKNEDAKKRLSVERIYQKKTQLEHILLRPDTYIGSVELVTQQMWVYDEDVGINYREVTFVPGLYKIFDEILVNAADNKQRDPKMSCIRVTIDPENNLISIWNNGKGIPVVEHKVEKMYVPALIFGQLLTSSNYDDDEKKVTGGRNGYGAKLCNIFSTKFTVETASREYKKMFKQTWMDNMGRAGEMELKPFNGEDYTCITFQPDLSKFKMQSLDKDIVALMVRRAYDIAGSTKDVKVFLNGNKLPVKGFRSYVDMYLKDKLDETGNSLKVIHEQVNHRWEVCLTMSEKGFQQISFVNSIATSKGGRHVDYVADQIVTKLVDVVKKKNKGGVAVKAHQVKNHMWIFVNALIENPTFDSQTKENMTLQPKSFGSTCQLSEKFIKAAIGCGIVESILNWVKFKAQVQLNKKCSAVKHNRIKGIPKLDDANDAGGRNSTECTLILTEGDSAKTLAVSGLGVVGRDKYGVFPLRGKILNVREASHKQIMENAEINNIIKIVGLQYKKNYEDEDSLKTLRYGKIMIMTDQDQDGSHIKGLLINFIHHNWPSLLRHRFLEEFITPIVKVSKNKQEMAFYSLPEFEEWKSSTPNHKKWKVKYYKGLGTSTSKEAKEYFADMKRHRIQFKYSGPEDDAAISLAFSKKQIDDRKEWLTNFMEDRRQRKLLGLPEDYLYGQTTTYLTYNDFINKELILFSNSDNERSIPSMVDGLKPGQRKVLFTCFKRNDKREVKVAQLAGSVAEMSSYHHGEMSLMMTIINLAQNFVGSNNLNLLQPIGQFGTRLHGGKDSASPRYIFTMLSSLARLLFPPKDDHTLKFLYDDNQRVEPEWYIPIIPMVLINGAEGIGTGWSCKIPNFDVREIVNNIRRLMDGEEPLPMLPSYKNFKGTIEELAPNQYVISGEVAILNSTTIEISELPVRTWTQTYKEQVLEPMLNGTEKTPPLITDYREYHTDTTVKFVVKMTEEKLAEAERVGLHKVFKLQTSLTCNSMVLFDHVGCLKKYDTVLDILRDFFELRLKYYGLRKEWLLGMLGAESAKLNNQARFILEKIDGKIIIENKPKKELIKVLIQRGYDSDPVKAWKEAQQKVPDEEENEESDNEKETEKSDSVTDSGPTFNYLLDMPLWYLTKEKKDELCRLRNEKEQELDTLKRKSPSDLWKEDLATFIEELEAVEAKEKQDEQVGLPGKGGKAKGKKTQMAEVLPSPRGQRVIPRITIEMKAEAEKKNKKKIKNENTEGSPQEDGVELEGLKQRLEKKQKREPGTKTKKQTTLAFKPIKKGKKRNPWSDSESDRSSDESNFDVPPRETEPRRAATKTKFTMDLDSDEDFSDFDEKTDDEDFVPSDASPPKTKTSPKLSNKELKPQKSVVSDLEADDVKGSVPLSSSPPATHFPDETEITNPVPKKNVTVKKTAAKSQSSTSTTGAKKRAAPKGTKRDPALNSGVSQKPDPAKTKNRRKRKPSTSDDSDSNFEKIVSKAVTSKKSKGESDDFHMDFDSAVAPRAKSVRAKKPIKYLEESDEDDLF

[2] = biological target: T1, DNA topoisomerase 2-alpha; experiment: Inhibition of recombinant human topoisomerase-2alpha expressed in Saccharomyces cerevisiae JEL1 harboring topoisomerase1 deletion mutant assessed as reduction in etoposide induced enzyme-mediated DNA cleavage up to 100 uM by ethidium bromide staining based agarose gel electrophoresis
In short: (§2)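 Competition assay: 5-100 µM xanthone (one compound only up to 10 µM, for solubility) is added with 100 µM etoposide. Enzyme double-strand break levels are expressed relative to etoposide alone, set to 100%. Mean ± SD of 2-3 independent experiments.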
Target sequence in this assay (P11388 whole entry): as the sequence (P11388 whole entry, looked up, stated change not applied) above

[3] = biological target: T1, DNA topoisomerase 2-alpha; experiment: Inhibition of recombinant human topoisomerase-2alpha expressed in Saccharomyces cerevisiae JEL1 harboring topoisomerase1 deletion mutant assessed as enzyme-mediated supercoiled pBR322 cleavable complex formation up to 10 uM in presence of CaCl2 by ethidium bromide staining based agarose gel electrophoresis
In short: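 Cleavage reactions contain CaCl2, which raises baseline topo IIα DNA cleavage about 10- to 15-fold. Enzyme at 150 nM with negatively supercoiled DNA. Xanthones are tested up to 10 µM, with no-enzyme and enzyme-only controls.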
Target sequence in this assay (P11388 whole entry): as the sequence (P11388 whole entry, looked up, stated change not applied) above

[4] = biological target: T1, DNA topoisomerase 2-alpha; experiment: Ratio of IC50 for recombinant human topoisomerase-2alpha expressed in Saccharomyces cerevisiae JEL1 harboring topoisomerase1 deletion mutant assessed as enzyme-mediated decatenation of kinetoplast DNA to IC50 for recombinant human topoisomerase-2alpha catalytic activity expressed in Saccharomyces cerevisiae JEL1 harboring topoisomerase1 deletion mutant assessed as reduction in supercoiled pBR322 DNA relaxation
Target sequence in this assay (P11388 whole entry): as the sequence (P11388 whole entry, looked up, stated change not applied) above

[5] = biological target: T1, DNA topoisomerase 2-alpha; experiment: (§3) Poison activity at recombinant human topoisomerase-2alpha expressed in Saccharomyces cerevisiae JEL1 harboring topoisomerase1 deletion mutant assessed as enzyme-mediated supercoiled pBR322 cleavable complex formation at 2.5 to 100 uM after 6 mins by ethidium bromide staining based agarose gel electrophoresis
In short: (§4)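 Double-strand DNA cleavage by topo IIα (150 nM) on negatively supercoiled DNA, tested at 2.5, 10, 50 and 100 µM (one compound only up to 10 µM). Linear form III is resolved from forms I and II on ethidium-stained gels. Cleavage is normalised to the no-drug control set to 1, with 100 µM etoposide as reference. SD of 2-3 independent experiments.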
Target sequence in this assay (P11388 whole entry): as the sequence (P11388 whole entry, looked up, stated change not applied) above

[6] = biological target: T1, DNA topoisomerase 2-alpha; experiment: as §1, with “of 150” for “of 3”, “relaxation at 10 uM” for “relaxation”
In short: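 Control relaxation run at high enzyme (150 nM topo IIα) to match the cleavage assay. Negatively supercoiled DNA substrate, with no-enzyme and enzyme-only controls, read on gel.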
Target sequence in this assay (P11388 whole entry): as the sequence (P11388 whole entry, looked up, stated change not applied) above

[7] = biological target: T1, DNA topoisomerase 2-alpha; experiment: Inhibition of recombinant human topoisomerase-2alpha expressed in Saccharomyces cerevisiae JEL1 harboring topoisomerase1 deletion mutant assessed as reduction in enzyme-mediated [gamma32P]ATP hydrolysis up to 50 uM after 8 mins
Target sequence in this assay (P11388 whole entry): as the sequence (P11388 whole entry, looked up, stated change not applied) above

[8] = biological target: T1, DNA topoisomerase 2-alpha; experiment: Inhibition of recombinant human topoisomerase-2alpha expressed in Saccharomyces cerevisiae JEL1 harboring topoisomerase1 deletion mutant assessed as reduction in enzyme-mediated [gamma32P]ATP hydrolysis using relaxed pBR322 DNA as substrate after 8 mins
Target sequence in this assay (P11388 whole entry, looked up, stated change not applied): as above

[9] = biological target: T1, DNA topoisomerase 2-alpha; experiment: as §1, with “of 150” for “of 3”, “in enzyme-mediated relaxed” for “in supercoiled”, “DNA strand passage” for “DNA relaxation”, “after 2” for “after 4”, “mins in presence of APP(NH)P” for “mins”
In short: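 Topo IIα at 150 nM with relaxed DNA as substrate, ATP replaced by the non-hydrolysable analogue APP(NH)P, so only events up to strand passage are scored. Catenated DNA is read at the gel origin against relaxed DNA bands, with no-enzyme and enzyme-only controls. Gels represent at least 3 independent experiments.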
Target sequence in this assay (P11388 whole entry, looked up, stated change not applied): as above

[10] = biological target: T1, DNA topoisomerase 2-alpha; experiment: as §3, with “up” for “at 2.5”, “10” for “100”; in short: as §4
[11] = Solubility of the compound in Tris-HCl at pH 7.9 at 50 to 100 uM; format: physicochemical; details: buffer, pH 7.9, 100 µM
[12] = biological target: T1, DNA topoisomerase 2-alpha; experiment: Inhibition of recombinant human topoisomerase-2alpha expressed in Saccharomyces cerevisiae JEL1 harboring topoisomerase1 deletion mutant assessed as reduction in etoposide induced enzyme-mediated DNA cleavage up to 10 uM by ethidium bromide staining based agarose gel electrophoresis; in short: as §2
[13] = biological target: T1, DNA topoisomerase 2-alpha; experiment: as §1, with “of” for “of 3 nM”, “at 10 uM in presence of spermine” for “after 4 mins”
In short: (§5)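 Negatively supercoiled plasmid relaxed by 3 nM topoisomerase IIα with polyamine (spermidine or spermine) added. Controls were DNA without enzyme and enzyme without inhibitor. Products resolved on gels with supercoiled (form I) and nicked (form II) markers, then quantified. Error bars are standard error of the mean for 2 independent experiments.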

[14] = biological target: T1, DNA topoisomerase 2-alpha; experiment: as §1, with “of” for “of 3 nM”, “at 10 uM in presence of spermidine” for “after 4 mins”; in short: as §5
[15] = biological target: T1, DNA topoisomerase 2-alpha; experiment: as §1, with “relaxation at 10 uM” for “relaxation”
In short: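 Relaxation of negatively supercoiled plasmid by 3 nM topoisomerase IIα was read from gel mobility (supercoiled form I vs nicked form II). Controls were DNA without enzyme and enzyme-treated DNA without compound. Gels are representative of 2-4 independent experiments.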

Structure (SMILES): NCCCNCC(O)COc1cc(O)c2c(=O)c3ccccc3oc2c1 (stereo not given)
- IC50 [1]: 1 µM
- inhibition [2]: Active
- inhibition [3]: inactive
- Ratio IC50 [4]: 2 to 3
- Activity [5]: inactive
- inhibition [6]: Active

Structure (SMILES): NCCCNCCCCNCCCN [SPERMINE]
- IC50 [1]: > 1000 µM

Structure (SMILES): CCCCNCC(O)COc1cc(O)c2c(=O)c3ccccc3oc2c1 (stereo not given)
- IC50 [1]: 100 µM
- Activity [5]: inactive

Structure (SMILES): NCCCCNCC(O)COc1cc(O)c2c(=O)c3ccccc3oc2c1 (stereo not given)
- IC50 [1]: 2.5 to 5 µM
- Activity [5]: inactive

Structure (SMILES): NCCCCNCCCNCC(O)COc1cc(O)c2c(=O)c3ccccc3oc2c1 (stereo not given)
- inhibition [2]: Active
- inhibition [3]: inactive
- inhibition [7]: inactive
- IC50 [8]: 10 µM
- IC50 [9]: < 10 µM
- Ratio IC50 [4]: 2 to 3
- Activity [5]: inactive
- inhibition [6]: Active

Structure (SMILES): Cl.Cl.Cl.Cl.NCCCNCCCCNCCCNCC(O)COc1cc(O)c2c(=O)c3ccccc3oc2c1 (stereo not given)
- inhibition [3]: inactive
- Activity [10]: inactive
- solubility [11]: Insoluble
- inhibition [12]: Active
- IC50 [9]: < 10 µM
- Ratio IC50 [4]: 2 to 3
- inhibition [6]: Active

Structure (SMILES): NCCCCNCCCN [SPERMIDINE]
- IC50 [1]: > 1000 µM

Structure (SMILES): O=c1c2ccccc2oc2cc(O)cc(O)c12
- IC50 [1]: ≥ 100 µM
- inhibition [3]: inactive
- inhibition [13]: inactive
- inhibition [14]: inactive
- inhibition [15]: inactive
- Ratio IC50 [4]: 2 to 3
- Activity [5]: inactive
- inhibition [6]: inactive
